# Key:
# Assay type in all cases: functional
# [1] = Growth inhibition of human UO31 cells after 48 hrs by sulforhodamine B assay; conditions: UO-31, 48 h
# Summary of the method: (§1)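 NCI-60 panel screen by SRB assay (Rubinstein method). Percentage growth taken from optical density of SRB colour, read before and 48 hrs after exposure to compound or vehicle control. All analogues first screened at 10^-5 M. Analogues giving 60% growth inhibition at that level in at least eight lines then went to a five-concentration dose-response study.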
# SR = assay: Growth inhibition of human SR cells after 48 hrs by sulforhodamine B assay; summary of the method: as §1
# [2] = Growth inhibition of human HL-60(TB) cells after 48 hrs by sulforhodamine B assay; conditions: HL-60, 48 h; summary of the method: as §1
# NCI-H23 = assay: Growth inhibition of human NCI-H23 cells after 48 hrs by sulforhodamine B assay; conditions: NCI-H23, 48 h; summary of the method: as §1
# MDA-MB-468 = assay: Growth inhibition of human MDA-MB-468 cells after 48 hrs by sulforhodamine B assay; conditions: MDA-MB-468, 48 h; summary of the method: as §1
# [3] = Growth inhibition of human HOP92 cells after 48 hrs by sulforhodamine B assay; conditions: HOP-92, 48 h; summary of the method: as §1
# [4] = Growth inhibition of human IGROV1 cells after 48 hrs by sulforhodamine B assay; conditions: IGROV-1, 48 h; summary of the method: as §1
# [5] = Growth inhibition of human HCT15 cells after 48 hrs by sulforhodamine B assay; conditions: HCT-15, 48 h; summary of the method: as §1
# A498 = assay: Growth inhibition of human A498 cells after 48 hrs by sulforhodamine B assay; conditions: A498, 48 h
# Summary of the method: (§2)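 NCI-60 sulforhodamine B screen. Compounds were first tested at a single dose of 10⁻⁵ M; hits, defined as ≥60% growth inhibition in at least eight lines, went on to a five-concentration dose–response. SRB optical density was read before and 48 h after exposure to compound or vehicle. Percentage growth was calculated from OD.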
# CCRF-CEM = assay: Growth inhibition of human CCRF-CEM cells after 48 hrs by sulforhodamine B assay; summary of the method: as §1
# [6] = Growth inhibition of human HCC2998 cells after 48 hrs by sulforhodamine B assay; conditions: HCC 2998, 48 h; summary of the method: as §1
# [7] = Growth inhibition of human SW620 cells after 48 hrs by sulforhodamine B assay; conditions: SW-620, 48 h; summary of the method: as §1
# [8] = Growth inhibition of human SNB75 cells after 48 hrs by sulforhodamine B assay; conditions: SNB-75, 48 h; summary of the method: as §1
# CAKI-1 = assay: Growth inhibition of human CAKI-1 cells after 48 hrs by sulforhodamine B assay; conditions: CAKI-1, 48 h; summary of the method: as §1
# [9] = Growth inhibition of human RPMI8226 cells after 48 hrs by sulforhodamine B assay; conditions: RPMI-8226, 48 h; summary of the method: as §1
# [10] = Growth inhibition of human NCI-ADR-RES cells after 48 hrs by sulforhodamine B assay; summary of the method: as §1
# KM12 = assay: Growth inhibition of human KM12 cells after 48 hrs by sulforhodamine B assay; conditions: KM12, 48 h; summary of the method: as §1
# [11] = Growth inhibition of human LOXIMVI cells after 48 hrs by sulforhodamine B assay; conditions: LOX IMVI; summary of the method: as §1
# 786-0 = assay: Growth inhibition of human 786-0 cells after 48 hrs by sulforhodamine B assay; conditions: 786-0, 48 h; summary of the method: as §1
# [12] = Growth inhibition of human HOP62 cells after 48 hrs by sulforhodamine B assay; conditions: HOP-62, 48 h; summary of the method: as §1
# HT-29 = assay: Growth inhibition of human HT-29 cells after 48 hrs by sulforhodamine B assay; conditions: HT-29, 48 h; summary of the method: as §1
# [13] = Growth inhibition of human COLO205 cells after 48 hrs by sulforhodamine B assay; conditions: COLO 205, 48 h; summary of the method: as §1
# [14] = Growth inhibition of human SF295 cells after 48 hrs by sulforhodamine B assay; conditions: SF-295, 48 h; summary of the method: as §1
# MDA-MB-231 = assay: Growth inhibition of human MDA-MB-231 cells after 48 hrs by sulforhodamine B assay; conditions: MDA-MB-231, 48 h; summary of the method: as §1
# MDA-MB-435 = assay: Growth inhibition of human MDA-MB-435 cells after 48 hrs by sulforhodamine B assay; conditions: MDA-MB-435, 48 h; summary of the method: as §2
# U-251 = assay: Growth inhibition of human U251 cells after 48 hrs by sulforhodamine B assay; conditions: U-251, 48 h; summary of the method: as §1
# [15] = Growth inhibition of human MOLT4 cells after 48 hrs by sulforhodamine B assay; conditions: MOLT-4, 48 h; summary of the method: as §1
# SK-MEL-2 = assay: Growth inhibition of human SK-MEL-2 cells after 48 hrs by sulforhodamine B assay; conditions: SK-MEL-2, 48 h; summary of the method: as §1
# MCF7 = assay: Growth inhibition of human MCF7 cells after 48 hrs by sulforhodamine B assay; conditions: MCF7, 48 h; summary of the method: as §1
# [16] = Growth inhibition of human OVCAR3 cells after 48 hrs by sulforhodamine B assay; conditions: OVCAR-3, 48 h; summary of the method: as §2
# A549 = assay: Growth inhibition of human A549/ATCC cells after 48 hrs by sulforhodamine B assay; conditions: A549, 48 h; summary of the method: as §1
# [17] = Growth inhibition of human SF268 cells after 48 hrs by sulforhodamine B assay; conditions: SF-268, 48 h; summary of the method: as §1
# NCI-H460 = assay: Growth inhibition of human NCI-H460 cells after 48 hrs by sulforhodamine B assay; conditions: NCI-H460, 48 h; summary of the method: as §1
# ACHN = assay: Growth inhibition of human ACHN cells after 48 hrs by sulforhodamine B assay; summary of the method: as §1
# [18] = Growth inhibition of human HCT116 cells after 48 hrs by sulforhodamine B assay; conditions: HCT-116, 48 h; summary of the method: as §1
# [19] = Growth inhibition of human PC3 cells after 48 hrs by sulforhodamine B assay; conditions: PC-3, 48 h; summary of the method: as §1
# K562 = assay: Growth inhibition of human K562 cells after 48 hrs by sulforhodamine B assay; conditions: K562, 48 h; summary of the method: as §1
# [20] = read-out: LD50 (the source's name)
smiles,measurement,setting,value
COc1ccc(-c2nn[nH]c2-c2cc(OC)c(OC)c(OC)c2)cc1,GI50,[1],< 0.01 µM
same,LC50 (concentration killing 50% of cells),[1]; read-out: LD50,> 100 µM
same,GI50,SR,< 0.01 µM
same,LC50 (concentration giving 50% net cell kill),SR; read-out: LD50,> 100 µM
same,GI50,[2],< 0.01 µM
same,CC50,[2]; [20],> 100 µM
same,GI50,NCI-H23,< 0.01 µM
same,LC50 (concentration giving 50% cell kill),NCI-H23; read-out: LD50,> 100 µM
same,GI50,MDA-MB-468,< 0.01 µM
same,CC50,MDA-MB-468; [20],> 100 µM
same,GI50,[3],< 0.01 µM
same,CC50,[3]; [20],> 100 µM
same,GI50,[4],< 0.01 µM
same,CC50,[4]; [20],> 100 µM
same,GI50,[5],< 0.01 µM
same,CC50,[5]; [20],> 100 µM
same,GI50,A498,< 0.01 µM
same,TGI,A498,< 0.01 µM
same,LC50 (50% net cell kill),A498; read-out: LD50,> 100 µM
same,GI50,CCRF-CEM,< 0.01 µM
same,LC50 (concentration killing 50% of cells),CCRF-CEM; read-out: LD50,> 100 µM
same,GI50,[6],0.024 µM
same,CC50,[6]; [20],> 100 µM
same,GI50,[7],< 0.01 µM
same,LD50 (concentration killing 50% of cells),[7],> 100 µM
same,GI50,[8],< 0.01 µM
same,CC50,[8]; [20],> 100 µM
same,GI50,CAKI-1,< 0.01 µM
same,CC50,CAKI-1; [20],> 100 µM
same,GI50,[9],< 0.01 µM
same,CC50,[9]; [20],> 100 µM
same,GI50,[10],< 0.01 µM
same,CC50,[10]; [20],> 100 µM
same,GI50,KM12,< 0.01 µM
same,LC50 (concentration killing 50% of cells),KM12; read-out: LD50,> 100 µM
same,GI50,[11],< 0.01 µM
same,CC50,[11]; [20],> 100 µM
same,GI50,786-0,< 0.01 µM
same,LC50 (concentration killing 50% of cells),786-0; read-out: LD50,> 100 µM
same,GI50,[12],< 0.01 µM
same,LC50 (concentration killing 50% of cells),[12]; read-out: LD50,> 100 µM
same,GI50,HT-29,< 0.01 µM
same,LC50 (concentration killing 50% of cells),HT-29; read-out: LD50,> 100 µM
same,GI50,[13],0.029 µM
same,CC50,[13]; [20],> 100 µM
same,GI50,[14],< 0.01 µM
same,CC50,[14]; [20],> 100 µM
same,GI50,MDA-MB-231,< 0.01 µM
same,CC50,MDA-MB-231; [20],> 100 µM
same,GI50,MDA-MB-435,< 0.01 µM
same,TGI,MDA-MB-435,< 0.01 µM
same,LC50 (concentration killing 50% of cells),MDA-MB-435; read-out: LD50,> 100 µM
same,GI50,U-251,< 0.01 µM
same,CC50,U-251; [20],> 100 µM
same,GI50,[15],0.012 µM
same,CC50,[15]; [20],> 100 µM
same,GI50,SK-MEL-2,< 0.01 µM
same,CC50,SK-MEL-2; [20],> 100 µM
same,GI50,MCF7,< 0.01 µM
same,CC50,MCF7; [20],> 100 µM
same,GI50,[16],< 0.01 µM
same,TGI,[16],< 0.01 µM
same,LC50 (concentration giving 50% net cell kill),[16]; read-out: LD50,> 100 µM
same,GI50,A549,< 0.01 µM
same,CC50,A549; [20],> 100 µM
same,GI50,[17],< 0.01 µM
same,CC50,[17]; [20],> 100 µM
same,GI50,NCI-H460,< 0.01 µM
same,CC50,NCI-H460; [20],> 100 µM
same,GI50,ACHN,< 0.01 µM
same,CC50,ACHN; [20],> 100 µM
same,GI50,[18],< 0.01 µM
same,CC50,[18]; [20],> 100 µM
same,GI50,[19],< 0.01 µM
same,CC50,[19]; [20],> 100 µM
same,GI50,K562,< 0.01 µM
same,CC50,K562; [20],> 100 µM

# — ChEMBL document CHEMBL3739417, “Synthesis and biological evaluation of novel 4,5-disubstituted 2H-1,2,3-triazoles as cis-constrained analogues of combretastatin A-4” (2015)
